Values after ≈ are worked out from the molar mass of the structure shown. Active and inactive are the calls of the source. No cut-off for these calls is given here.
Experiments:
[1] = system: Mycobacterium tuberculosis; test: Antitubercular activity against isoniazid-resistant Mycobacterium tuberculosis mc2 8243 measured after 10 days by liquid broth microdilution assay; type: functional; settings: mc2 8243, 240 h, time 10 day
In short: (§1)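 Broth microdilution in 7H9 with glycerol, ADS and 0.05% tyloxapol, supplemented with L-methionine, L-leucine (50 mg L−1 each), L-arginine (200 mg L−1) and D-pantothenate (24 mg L−1). Inoculum was diluted to OD600 0.005 (1.0 × 10^6 CFU ml−1) and added to two-fold serial dilutions. After 10 days at 37 °C, MIC was the lowest concentration without visible turbidity.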

[2] = system: Mycobacterium tuberculosis; test: Antitubercular activity against isoniazid and rifampicin resistant Mycobacterium tuberculosis mc2 8259 measured after 10 days by liquid broth microdilution assay; type: functional; settings: mc2 8259, 240 h, time 10 day; in short: as §1
[3] = system: Mycobacterium tuberculosis; test: Antitubercular activity against rifampicin-resistant Mycobacterium tuberculosis mc2 8247 measured after 10 days by liquid broth microdilution assay; type: functional; settings: mc2 8247, 240 h, time 10 day; in short: as §1
[4] = system: Mycobacterium tuberculosis; test: Inhibition of NDH-2 in Mycobacterium tuberculosis transformed with pMV762-Peredox-mCherry assessed as change in NADH/NAD+ ratio at 59.16 ug/ml incubated for 24 hrs by fluorimetric assay; settings: dose 59.16 µg/ml
[5] = system: Mycobacterium tuberculosis; test: Inhibition of NDH-2 in Mycobacterium tuberculosis transformed with pMV762-Peredox-mCherry incubated for 24 hrs by fluorimetric assay
In short: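 Peredox-mCherry reporter Mtb was grown in supplemented 7H9 to OD600 0.4–0.6 and inoculated onto compounds, then held at 37 °C for 24 h. Fluorescence was read at ex 400/em 510 nm and ex 587/em 615 nm. The green/red ratio was taken as NADH/NAD+. Triplicates; one-way ANOVA with Dunnett's test.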

[6] = system: Mycobacterium tuberculosis; test: Inhibition of NDH-2 in Mycobacterium tuberculosis transformed with pMV762-Peredox-mCherry assessed as change in NADH/NAD+ ratio at 2.5 ug/ml incubated for 24 hrs by fluorimetric assay; settings: dose 2.5 µg/ml

SMILES	MIC90 [1]	MIC90 [2]	MIC90 [3]	inhibition [4]	inhibition [5]	inhibition [6]
O=C(CSc1nc2c(Br)cc(F)cc2s1)NC1CCCCC1	8 µg/mL (≈ 19.8 µM)	8 µg/mL (≈ 19.8 µM)	4 µg/mL (≈ 9.92 µM)	–	–	–
NNC(=O)c1ccncc1 [ISONIAZID]	> 128 µg/mL	> 128 µg/mL	0.25 µg/mL (≈ 1.82 µM)	–	–	–
C=C(C)[C@H]1Cc2c(ccc3c2O[C@@H]2COc4cc(OC)c(OC)cc4[C@@H]2C3=O)O1 [ROTENONE]	–	–	–	Active	–	–
CC(C)c1ccc2nc(SCC(=O)NC3CCCCC3)sc2c1	4 µg/mL (≈ 11.5 µM)	4 µg/mL (≈ 11.5 µM)	4 µg/mL (≈ 11.5 µM)	–	Active	–
Cc1cc(C)c2nc(SCC(=O)NC3CCCCC3)sc2c1	4 µg/mL (≈ 12 µM)	4 µg/mL (≈ 12 µM)	8 µg/mL (≈ 23.9 µM)	–	Active	–
CO[C@H]1/C=C/O[C@@]2(C)Oc3c(C)c(O)c4c(O)c(c(/C=N/N5CCN(C)CC5)c(O)c4c3C2=O)NC(=O)/C(C)=C\C=C\[C@H](C)[C@H](O)[C@@H](C)[C@@H](O)[C@@H](C)[C@H](OC(C)=O)[C@@H]1C [RIFAMPIN]	0.12 µg/mL (≈ 0.146 µM)	> 128 µg/mL	> 128 µg/mL	–	–	–
O=C(CSc1nc2ccccc2c(=O)[nH]1)NC1CCCCC1	0.125 µg/mL (≈ 0.394 µM)	0.125 µg/mL (≈ 0.394 µM)	0.25 µg/mL (≈ 0.788 µM)	–	–	–
CC(C)/N=c1\cc2n(-c3ccc(Cl)cc3)c3ccccc3nc-2cc1Nc1ccc(Cl)cc1 [CLOFAZIMINE]	–	–	–	–	–	inactive

From ChEMBL document CHEMBL5532690, “Antitubercular activity of 2-mercaptobenzothiazole derivatives targeting Mycobacterium tuberculosis type II NADH dehydrogenase” (RSC Med Chem, 2024)
